In general, EC50 refers to the concentration needed to bring the measured effect to its halfway point. What is called IC50 is the concentration that gives 50% inhibition. A high value points to weaker potency.

The results in this text go back to ChEMBL document CHEMBL1138509, “Synthesis and biological activities of topoisomerase I inhibitors, 6-arylmethylamino analogues of edotecarin” (J Med Chem, 2009).

One data set concerns the target T1, DNA topoisomerase 1 (Homo sapiens, UniProt P11387).
T1 sequence (P11387 whole entry): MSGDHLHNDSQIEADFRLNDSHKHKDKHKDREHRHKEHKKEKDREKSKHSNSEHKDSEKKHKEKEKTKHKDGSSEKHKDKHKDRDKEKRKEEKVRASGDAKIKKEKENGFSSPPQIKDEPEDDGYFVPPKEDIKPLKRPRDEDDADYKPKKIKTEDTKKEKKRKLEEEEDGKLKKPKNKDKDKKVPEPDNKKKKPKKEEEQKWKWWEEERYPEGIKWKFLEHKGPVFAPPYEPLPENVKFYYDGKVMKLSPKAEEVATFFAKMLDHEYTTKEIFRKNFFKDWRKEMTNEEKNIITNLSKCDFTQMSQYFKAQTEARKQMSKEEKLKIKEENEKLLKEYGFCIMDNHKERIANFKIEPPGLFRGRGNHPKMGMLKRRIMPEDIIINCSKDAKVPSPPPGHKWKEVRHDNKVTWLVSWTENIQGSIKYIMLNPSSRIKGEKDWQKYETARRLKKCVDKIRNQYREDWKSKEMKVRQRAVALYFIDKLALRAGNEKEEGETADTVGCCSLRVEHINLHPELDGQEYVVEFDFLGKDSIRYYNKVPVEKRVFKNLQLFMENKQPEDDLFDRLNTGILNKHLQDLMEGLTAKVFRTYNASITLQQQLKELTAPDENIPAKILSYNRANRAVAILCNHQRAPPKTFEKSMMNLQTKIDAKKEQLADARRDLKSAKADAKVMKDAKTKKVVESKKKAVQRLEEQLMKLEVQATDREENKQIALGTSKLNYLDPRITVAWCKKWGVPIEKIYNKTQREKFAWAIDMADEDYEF
The experiment in a line: Inhibition of human DNA topoisomerase 1-mediated DNA cleavage assessed as relaxation of supercoiled pBR322 plasmid DNA after 15 mins by densitometer.

Another data set has as its system P388/S. The experiment in a line: Cytotoxicity against mouse P388/S cells after 72 hrs by colorimetric tetrazolium-formazan method. The format is functional, cell-based. The gist of the method: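 Murine leukaemia P388 cells were exposed to compound for 72 h. Viability was read by the colorimetric tetrazolium-formazan method.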
Data set [1] has as its system MKN-45. The experiment in a line: Cytotoxicity against human MKN45 cells after 72 hrs. It counts as functional, cell-based. The settings on record: MKN-45, 72 h. The gist of the method: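 MKN-45 human stomach cancer cells were incubated with compound for 72 h. Cytotoxicity was measured by the colorimetric tetrazolium-formazan method and by sulforhodamine B dye staining.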

The next data set concerns DLD-1. The experiment in a line: Cytotoxicity against human DLD1 cells after 72 hrs. Conditions: DLD-1, 72 h. It counts as functional, cell-based.
Data set [2] is described as follows: Inhibition of PKC. The gist of the method:
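Protein kinase C inhibition assay, with Histone II-As as substrate.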

In data set [3] the target is Epidermal growth factor receptor (Homo sapiens, UniProt P00533). The experiment in a line: Inhibition of EGFR. A digest of the protocol:
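Kinase-inhibition assay against EGF receptor kinase, with Poly(Glu4Tyr1) as substrate.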

The subject of data set [4] is MKN-45. Briefly: Antitumor activity in human MKN45 cells xenografted iv dosed nude mouse assessed as tumor growth inhibition administered 5 times per week for 2 weeks at tumor growth of >= 0.2 cm2. The format is functional. The gist of the method:
(§1)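 Human MKN-45 (stomach) or MX-1 (breast) cells implanted subcutaneously into a side flank of nude mice. Compound given iv five times/week. GID₇₅ is the approximate dose giving 75% growth inhibition. LD₁₀ is the approximate 10% lethal dose at that schedule. Safety margin is LD₁₀/GID₇₅.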
A general note: In xenograft studies the graft and the host belong to different species.

Data set [5] has as its system Mus musculus. The experiment in a line: Toxicity in human MKN45 cells xenografted iv dosed nude mouse. The settings on record: in vivo. It counts as organism-based, MKN-45. A digest of the protocol: (§2)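 Toxicity was taken as LD10, the approximate dose lethal to 10% of nude mice at the treatment schedule. Mice bore subcutaneous side-flank MKN-45 or MX-1 xenografts and received iv dosing, either five times/week or twice/week for two consecutive weeks.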

Data set [6] can be described thus: Safety margin, ratio of LD10 for nude mouse to GID75 for human MKN45 cells. It counts as toxicity, cell-based. Conditions: mkn-45. A digest of the protocol:
(§3)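 Nude mice carried MKN-45 or MX-1 tumours implanted subcutaneously in a side flank. Compounds were given iv, either five times/week or twice/week for two consecutive weeks. The twice/week arm started once tumours reached 0.2 cm³ or larger. GID75 is the approximate dose giving 75% tumour growth inhibition, and LD10 is the approximate 10% lethal dose at that schedule. Safety margin = LD10/GID75.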

A further data set deals with MX1. Briefly: Antitumor activity in human MX1 cells xenografted iv dosed nude mouse assessed as tumor growth inhibition administered 5 times per week for 2 weeks at tumor growth of >= 0.2 cm2. It counts as functional. A digest of the protocol:
as §1

The subject of data set [7] is Mus musculus. The experiment in a line: Toxicity in human MX1 cells xenografted iv dosed nude mouse. The format is organism-based. The settings on record: in vivo. A digest of the protocol:
as §2

Data set [8] in a line: Safety margin, ratio of LD10 for nude mouse to GID75 for human MX1 cells. The format is toxicity, cell-based. The gist of the method: as §3

Sequence of Epidermal growth factor receptor (P00533 whole entry): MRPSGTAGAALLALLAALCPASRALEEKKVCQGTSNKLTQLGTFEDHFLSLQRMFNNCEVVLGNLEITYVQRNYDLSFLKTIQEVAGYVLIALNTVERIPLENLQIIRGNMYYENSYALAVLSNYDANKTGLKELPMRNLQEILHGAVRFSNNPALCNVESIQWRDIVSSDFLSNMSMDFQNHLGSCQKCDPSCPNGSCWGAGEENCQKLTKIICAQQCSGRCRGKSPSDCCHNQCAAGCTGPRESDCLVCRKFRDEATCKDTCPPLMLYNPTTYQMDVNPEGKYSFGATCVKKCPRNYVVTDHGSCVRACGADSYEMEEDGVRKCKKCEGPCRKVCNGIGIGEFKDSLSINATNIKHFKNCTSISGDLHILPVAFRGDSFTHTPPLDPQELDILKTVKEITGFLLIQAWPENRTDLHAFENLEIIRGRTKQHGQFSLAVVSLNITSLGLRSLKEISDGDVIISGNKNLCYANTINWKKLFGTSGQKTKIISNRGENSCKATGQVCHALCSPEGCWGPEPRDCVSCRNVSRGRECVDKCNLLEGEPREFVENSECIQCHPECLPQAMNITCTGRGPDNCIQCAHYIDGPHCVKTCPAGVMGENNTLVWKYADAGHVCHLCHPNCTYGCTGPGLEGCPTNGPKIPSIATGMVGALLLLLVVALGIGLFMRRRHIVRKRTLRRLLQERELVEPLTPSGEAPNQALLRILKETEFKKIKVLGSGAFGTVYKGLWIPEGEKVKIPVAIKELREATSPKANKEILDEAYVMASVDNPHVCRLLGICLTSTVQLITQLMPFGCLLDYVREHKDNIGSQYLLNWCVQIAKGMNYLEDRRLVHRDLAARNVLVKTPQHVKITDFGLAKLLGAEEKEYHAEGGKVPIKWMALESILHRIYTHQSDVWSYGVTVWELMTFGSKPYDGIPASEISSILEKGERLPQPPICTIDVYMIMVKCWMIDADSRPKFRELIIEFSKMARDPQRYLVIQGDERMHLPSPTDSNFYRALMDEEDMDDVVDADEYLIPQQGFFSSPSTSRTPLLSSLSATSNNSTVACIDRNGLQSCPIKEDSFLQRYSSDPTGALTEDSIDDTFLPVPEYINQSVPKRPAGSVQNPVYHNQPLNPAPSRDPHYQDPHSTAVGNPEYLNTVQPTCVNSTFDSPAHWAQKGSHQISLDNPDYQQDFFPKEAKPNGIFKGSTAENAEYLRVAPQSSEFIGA

Take `O=C1c2c(c3c4ccc(O)cc4n([C@@H]4O[C@H](CO)[C@@H](O)[C@H](O)[C@H]4O)c3c3[nH]c4cc(O)ccc4c23)C(=O)N1NC(CO)CO` [EDOTECARIN]: the EC50 on DNA topoisomerase 1 came to 51 nM. Besides, the IC50 is 1.5 nM in the data set on P388/S; 4.8 nM with MKN-45 [1]; 70 nM in the data set on DLD-1; 18000 nM in data set [2]; greater than 200000 nM in data set [3]. The GID75 in the data set with MKN-45 [4] was determined as 45 mg/m2; in the data set on MX1, 160 mg/m2. Further, the LD10 is recorded as greater than 1600 mg/m2 with Mus musculus [5] and greater than 2000 mg/m2 in the data set with Mus musculus [7]. Also, the selectivity ratio in [6] was greater than 36; in data set [8], greater than 13.
